≈ marks a conversion by molar mass, not a printed value.
Experiments:
Format in all cases: functional
Staphylococcus aureus [1] = experiment: Antibacterial activity against erythromycin-susceptible Staphylococcus aureus ATCC 25923 incubated for 24 hrs by broth dilution method; settings: ATCC 25923, 24 h
Summary of the method: (§1)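 CLSI broth microdilution in cation-adjusted Mueller-Hinton broth. Twofold dilutions spanned 0.25–128 or 0.5–256 µg/mL, with CAM and AZM as controls. Log-phase bacteria were added and incubated 24 h at 37 °C. MIC was read by turbidity as the concentration of the last clear well.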

Streptococcus pyogenes [2] = experiment: Antibacterial activity against erythromycin-susceptible Streptococcus pyogenes 1 clinical isolate incubated for 24 hrs by broth dilution method; summary of the method: as §1
Escherichia coli = experiment: Antibacterial activity against penicillin-susceptible Escherichia coli ATCC 25922 incubated for 24 hrs by broth dilution method; settings: ATCC 25922, 24 h; summary of the method: as §1
Pseudomonas aeruginosa = experiment: Antibacterial activity against penicillin-susceptible Pseudomonas aeruginosa ATCC 27853 incubated for 24 hrs by broth dilution method; settings: ATCC 27853, 24 h; summary of the method: as §1
Bacillus subtilis = experiment: Antibacterial activity against penicillin-susceptible Bacillus subtilis ATCC 9372 incubated for 24 hrs by broth dilution method; settings: ATCC 9372, 24 h; summary of the method: as §1
Staphylococcus aureus [3] = experiment: Antibacterial activity against penicillin-resistant Staphylococcus aureus ATCC 31007 incubated for 24 hrs by broth dilution method; settings: ATCC 31007, 24 h
Staphylococcus aureus [4] = experiment: Antibacterial activity against methicillin-resistant Staphylococcus aureus ATCC 43300 incubated for 24 hrs by broth dilution method; settings: ATCC 43300, 24 h
Streptococcus pneumoniae [5] = experiment: Antibacterial activity against erythromycin-resistant Streptococcus pneumoniae B1 expressing the ermB incubated for 24 hrs by broth dilution method
Streptococcus pneumoniae [6] = experiment: Antibacterial activity against erythromycin-resistant Streptococcus pneumoniae AB11 expressing the ermB and mefA incubated for 24 hrs by broth dilution method
Streptococcus pyogenes [7] = experiment: Antibacterial activity against erythromycin-resistant Streptococcus pyogenes 2 clinical isolate incubated for 24 hrs by broth dilution method

| Compound | MIC (Staphylococcus aureus [1]) [µg/mL] | MIC (Streptococcus pyogenes [2]) [µg/mL] | MIC (Escherichia coli) [µg/mL] | MIC (Pseudomonas aeruginosa) [µg/mL] | MIC (Bacillus subtilis) [µg/mL] | MIC (Staphylococcus aureus [3]) [µg/mL] | MIC (Staphylococcus aureus [4]) [µg/mL] | MIC (Streptococcus pneumoniae [5]) [µg/mL] | MIC (Streptococcus pneumoniae [6]) [µg/mL] | MIC (Streptococcus pyogenes [7]) [µg/mL] |
| --- | --- | --- | --- | --- | --- | --- | --- | --- | --- | --- |
| CO[C@]1(C)C[C@@H](C)[C@H](O)[C@H](C)CN(C)C[C@@H](COCc2cn(-c3ccc(OC(F)(F)F)cc3)nn2)OC(=O)[C@H](C)[C@@H](O[C@H]2C[C@@](C)(OC)[C@@H](O)[C@H](C)O2)[C@H](C)[C@H]1O[C@@H]1O[C@H](C)C[C@H](N(C)C)[C@H]1O | 4 (≈ 4.1 µM) | 4 (≈ 4.1 µM) | 128 (≈ 131 µM) | > 128 | 2 (≈ 2.05 µM) | 64 (≈ 65.6 µM) | 32 (≈ 32.8 µM) | 32 (≈ 32.8 µM) | 16 (≈ 16.4 µM) | 32 (≈ 32.8 µM) |
| CO[C@]1(C)C[C@@H](C)[C@H](O)[C@H](C)CN(C)C[C@@H](COCc2cn(-c3cccc(C(F)(F)F)c3)nn2)OC(=O)[C@H](C)[C@@H](O[C@H]2C[C@@](C)(OC)[C@@H](O)[C@H](C)O2)[C@H](C)[C@H]1O[C@@H]1O[C@H](C)C[C@H](N(C)C)[C@H]1O | 8 (≈ 8.33 µM) | 4 (≈ 4.17 µM) | 128 (≈ 133 µM) | > 128 | 2 (≈ 2.08 µM) | 64 (≈ 66.7 µM) | 32 (≈ 33.3 µM) | 32 (≈ 33.3 µM) | 16 (≈ 16.7 µM) | 32 (≈ 33.3 µM) |
| COc1ccc(-c2cn(C[C@@H]3COC(=O)[C@H](C)[C@@H](O[C@H]4C[C@@](C)(OC)[C@@H](O)[C@H](C)O4)[C@H](C)[C@@H](O[C@@H]4O[C@H](C)C[C@H](N(C)C)[C@H]4O)[C@](C)(OC)C[C@@H](C)[C@H](O)[C@H](C)CN3C)nn2)cc1 | 64 (≈ 71.7 µM) | 4 (≈ 4.48 µM) | > 128 | > 128 | 32 (≈ 35.9 µM) | 32 (≈ 35.9 µM) | 128 (≈ 143 µM) | 128 (≈ 143 µM) | 128 (≈ 143 µM) | 128 (≈ 143 µM) |
| CCCc1ccc(-n2cc(COC[C@H]3CN(C)C[C@@H](C)[C@@H](O)[C@H](C)C[C@@](C)(OC)[C@H](O[C@@H]4O[C@H](C)C[C@H](N(C)C)[C@H]4O)[C@@H](C)[C@H](O[C@H]4C[C@@](C)(OC)[C@@H](O)[C@H](C)O4)[C@@H](C)C(=O)O3)nn2)cc1 | 0.5 (≈ 0.535 µM) | 1 (≈ 1.07 µM) | 64 (≈ 68.5 µM) | 16 (≈ 17.1 µM) | 0.5 (≈ 0.535 µM) | 128 (≈ 137 µM) | 128 (≈ 137 µM) | 64 (≈ 68.5 µM) | 32 (≈ 34.3 µM) | 64 (≈ 68.5 µM) |
| CO[C@]1(C)C[C@@H](C)[C@H](O)[C@H](C)CN(C)C[C@H](COCc2cn(-c3ccc(C)cc3)nn2)OC(=O)[C@H](C)[C@@H](O[C@H]2C[C@@](C)(OC)[C@@H](O)[C@H](C)O2)[C@H](C)[C@H]1O[C@@H]1O[C@H](C)C[C@H](N(C)C)[C@H]1O | 0.5 (≈ 0.552 µM) | 1 (≈ 1.1 µM) | 64 (≈ 70.6 µM) | 16 (≈ 17.7 µM) | ≤ 0.25 | 256 (≈ 283 µM) | 256 (≈ 283 µM) | 256 (≈ 283 µM) | 64 (≈ 70.6 µM) | 64 (≈ 70.6 µM) |
| CC[C@H]1OC(=O)[C@H](C)[C@@H](O[C@H]2C[C@@](C)(OC)[C@@H](O)[C@H](C)O2)[C@H](C)[C@@H](O[C@@H]2O[C@H](C)C[C@H](N(C)C)[C@H]2O)[C@](C)(O)C[C@@H](C)CN(C)[C@H](C)[C@@H](O)[C@]1(C)O [AZITHROMYCIN] | ≤ 0.25 | ≤ 0.03 | 64 (≈ 85.4 µM) | 16 (≈ 21.4 µM) | ≤ 0.25 | > 256 | > 256 | > 256 | 256 (≈ 342 µM) | 256 (≈ 342 µM) |
| CO[C@]1(C)C[C@@H](C)[C@H](O)[C@H](C)CN(C)[C@H](Cn2cc(-c3ccccn3)nn2)COC(=O)[C@H](C)[C@@H](O[C@H]2C[C@@](C)(OC)[C@@H](O)[C@H](C)O2)[C@H](C)[C@H]1O[C@@H]1O[C@H](C)C[C@H](N(C)C)[C@H]1O | 16 (≈ 18.5 µM) | 4 (≈ 4.63 µM) | 64 (≈ 74.2 µM) | 64 (≈ 74.2 µM) | 32 (≈ 37.1 µM) | 256 (≈ 297 µM) | 256 (≈ 297 µM) | 256 (≈ 297 µM) | 128 (≈ 148 µM) | 256 (≈ 297 µM) |
| CO[C@]1(C)C[C@@H](C)[C@H](O)[C@H](C)CN(C)C[C@H](COCc2cn(-c3ccc(OC(F)(F)F)cc3)nn2)OC(=O)[C@H](C)[C@@H](O[C@H]2C[C@@](C)(OC)[C@@H](O)[C@H](C)O2)[C@H](C)[C@H]1O[C@@H]1O[C@H](C)C[C@H](N(C)C)[C@H]1O | 2 (≈ 2.05 µM) | 2 (≈ 2.05 µM) | 64 (≈ 65.6 µM) | 16 (≈ 16.4 µM) | 1 (≈ 1.02 µM) | 128 (≈ 131 µM) | 128 (≈ 131 µM) | 128 (≈ 131 µM) | 32 (≈ 32.8 µM) | 32 (≈ 32.8 µM) |
| CO[C@]1(C)C[C@@H](C)[C@H](O)[C@H](C)CN(C)C[C@H](Cn2cc(-c3ccccc3)nn2)OC(=O)[C@H](C)[C@@H](O[C@H]2C[C@@](C)(OC)[C@@H](O)[C@H](C)O2)[C@H](C)[C@H]1O[C@@H]1O[C@H](C)C[C@H](N(C)C)[C@H]1O | 1 (≈ 1.16 µM) | 0.12 (≈ 0.139 µM) | 32 (≈ 37.1 µM) | 64 (≈ 74.2 µM) | 1 (≈ 1.16 µM) | 256 (≈ 297 µM) | 256 (≈ 297 µM) | 256 (≈ 297 µM) | 128 (≈ 148 µM) | 128 (≈ 148 µM) |
| COc1ccc(-n2cc(COC[C@@H]3CN(C)C[C@@H](C)[C@@H](O)[C@H](C)C[C@@](C)(OC)[C@H](O[C@@H]4O[C@H](C)C[C@H](N(C)C)[C@H]4O)[C@@H](C)[C@H](O[C@H]4C[C@@](C)(OC)[C@@H](O)[C@H](C)O4)[C@@H](C)C(=O)O3)nn2)cc1 | 8 (≈ 8.68 µM) | 4 (≈ 4.34 µM) | 128 (≈ 139 µM) | 128 (≈ 139 µM) | 2 (≈ 2.17 µM) | 256 (≈ 278 µM) | 256 (≈ 278 µM) | 256 (≈ 278 µM) | 128 (≈ 139 µM) | 128 (≈ 139 µM) |
| CCc1ccc(-n2cc(COC[C@@H]3CN(C)C[C@@H](C)[C@@H](O)[C@H](C)C[C@@](C)(OC)[C@H](O[C@@H]4O[C@H](C)C[C@H](N(C)C)[C@H]4O)[C@@H](C)[C@H](O[C@H]4C[C@@](C)(OC)[C@@H](O)[C@H](C)O4)[C@@H](C)C(=O)O3)nn2)cc1 | 4 (≈ 4.35 µM) | 4 (≈ 4.35 µM) | 128 (≈ 139 µM) | 128 (≈ 139 µM) | 2 (≈ 2.17 µM) | 64 (≈ 69.6 µM) | 64 (≈ 69.6 µM) | 32 (≈ 34.8 µM) | 32 (≈ 34.8 µM) | 32 (≈ 34.8 µM) |
| CO[C@]1(C)C[C@@H](C)[C@H](O)[C@H](C)CN(C)[C@@H](Cn2cc(-c3ccc(F)cc3)nn2)COC(=O)[C@H](C)[C@@H](O[C@H]2C[C@@](C)(OC)[C@@H](O)[C@H](C)O2)[C@H](C)[C@H]1O[C@@H]1O[C@H](C)C[C@H](N(C)C)[C@H]1O | 64 (≈ 72.7 µM) | 16 (≈ 18.2 µM) | > 128 | > 128 | 32 (≈ 36.4 µM) | 128 (≈ 145 µM) | 128 (≈ 145 µM) | 256 (≈ 291 µM) | 128 (≈ 145 µM) | 128 (≈ 145 µM) |
| CO[C@]1(C)C[C@@H](C)[C@H](O)[C@H](C)CN(C)[C@H](Cn2cc(-c3ccc(F)cc3)nn2)COC(=O)[C@H](C)[C@@H](O[C@H]2C[C@@](C)(OC)[C@@H](O)[C@H](C)O2)[C@H](C)[C@H]1O[C@@H]1O[C@H](C)C[C@H](N(C)C)[C@H]1O | 16 (≈ 18.2 µM) | 16 (≈ 18.2 µM) | > 128 | 128 (≈ 145 µM) | 16 (≈ 18.2 µM) | 128 (≈ 145 µM) | 256 (≈ 291 µM) | 128 (≈ 145 µM) | 128 (≈ 145 µM) | 128 (≈ 145 µM) |
